The text below walks through data of ChEMBL document CHEMBL4732059, “Structure-guided modification of isoxazole-type FXR agonists: Identification of a potent and orally bioavailable FXR modulator” (Eur J Med Chem, 2021).

The subject of series [1] is HepG2. As to the kind of experiment: Cytotoxicity against human HepG2 cells assessed as cell viability upto 40 uM after 48 hrs by MTT assay. Format: cell-based. The settings on record: hepg2, 48 h. In outline: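 HepG2 cells in DMEM/10% FBS seeded at 1×10⁵/mL and grown 24 h, then exposed to 0.1, 1, 10, 40 and 80 µM for 48 h. MTT (5 mg/mL stock) added for 4 h at 37 °C in the dark, formazan dissolved in DMSO, absorbance read at 490 nm; mean ± SD, n = 3.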
For orientation: Formazan colour is commonly taken as a measure of viable cells.

Series [2] addresses T1, Bile acid receptor (Homo sapiens) (UniProt Q96RI1).
T1 sequence (whole entry): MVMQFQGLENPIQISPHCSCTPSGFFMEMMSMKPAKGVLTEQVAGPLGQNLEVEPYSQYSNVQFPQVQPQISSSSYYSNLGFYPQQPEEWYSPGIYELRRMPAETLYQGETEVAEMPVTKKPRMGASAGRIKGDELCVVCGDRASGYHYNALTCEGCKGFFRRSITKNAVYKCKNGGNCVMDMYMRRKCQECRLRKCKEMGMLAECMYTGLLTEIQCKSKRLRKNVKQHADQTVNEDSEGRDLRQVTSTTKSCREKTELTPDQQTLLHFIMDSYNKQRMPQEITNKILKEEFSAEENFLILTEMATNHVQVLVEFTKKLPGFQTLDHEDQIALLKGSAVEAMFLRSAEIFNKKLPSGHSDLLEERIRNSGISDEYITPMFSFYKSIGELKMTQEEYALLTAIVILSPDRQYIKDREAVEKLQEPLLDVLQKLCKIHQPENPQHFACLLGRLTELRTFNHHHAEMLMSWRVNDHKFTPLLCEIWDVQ
As to the kind of experiment: Agonist activity at human FXR in HepG2 cells assessed as nuclear translocation at 1 uM for 16 hrs by immunofluorescence analysis. It is filed as cell-based. As to conditions: filed as agonist.

Series [3] concerns HepG2. As to the kind of experiment: Upregulation of FXR level in human HepG2 cells at 1 to 10 uM for 16 hrs by Western blot analysis. The settings on record: dose 1-10 µM. Format: functional, cell-based. In outline: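 HepG2 cells treated for 16 h, washed, lysed on ice and centrifuged; protein quantified by BCA. Equal protein run on 12% SDS-PAGE and transferred to PVDF. Probed overnight at 4 °C with anti-FXR, […], anti-CYP7A1 or anti-BSEP antibody, then HRP secondary 1 h at 37 °C; ECL detection.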
On the technique in general: A western blot detects proteins with antibodies after separation by electrophoresis.

Series [4] in a line: Half life in C57BL/6J mouse at 20 mg/kg, po measured upto 24 hrs by LC-MS analysis. Format: ADME, organism-based. As to conditions: in vivo. In outline:
(§1)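 Male C57BL/6J mice (22–24 g, n = 5), single oral dose 20 mg/kg in 0.5% CMC-Na PBS. Plasma sampled at 0.25, 0.5, 1, 2, 4, 8, 12 and 24 h, centrifuged, and supernatant analysed by LC-MS/MS in positive ion mode. Parameters from noncompartmental analysis; mean ± SD, n = 5.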

Series [5] in a line: Tmax in C57BL/6J mouse at 20 mg/kg, po measured upto 24 hrs by LC-MS analysis. It is filed as ADME, organism-based. As to conditions: in vivo. In outline:
as §1

Series [6] is described as follows: Cmax in C57BL/6J mouse at 20 mg/kg, po measured upto 24 hrs by LC-MS analysis. Format: ADME, organism-based. The arrangement: route oral, dose 20 mg/kg, time <=24. The settings on record: in vivo. Summed up: as §1
Series [7] can be described thus: AUC (0 to t) in C57BL/6J mouse at 20 mg/kg, po measured upto 24 hrs by LC-MS analysis. Format: ADME, organism-based. Set-up: route oral, dose 20 mg/kg, time <=24. As to conditions: in vivo. Summed up:
as §1

Structures are written as SMILES. Calls of active or inactive are those of the source.

One may read the half-life as the time needed for the level to fall by half in the phase considered. A lower half-life goes with rapid decline. The Tmax is the time from dosing to the highest level. As usually defined, the Cmax is the maximum level reached in the sampled fluid or tissue. By AUC(0-t) is commonly meant the area under the concentration-time curve up to a stated or last time point. Low values mean low exposure, high ones high exposure.

Take `CC(C)c1onc(-c2c(Cl)cccc2Cl)c1COc1ccc(/C=C/c2cccc(C(=O)O)c2)c(Cl)c1`: the Activity entry in series [1] is reported as “Non-Toxic”. The outcome in series [2] was Active.

On to `O=C(O)c1cccc(NC(=O)N2CCC(OCc3c(-c4ccccc4OC(F)(F)F)noc3C3CC3)CC2)c1`, for which the Activity entry in series [1] is given as “Non-Toxic”. Moreover, the outcome in series [3] was Active. For the same molecule, the half-life in series [4] was 10.6 h. Further, the time of peak concentration (Tmax) in series [5] was 4.8 h. The molecule further showed a Cmax in series [6] of 2350 ng/mL. The molecule also registered an AUC(0-t) at 24 h in series [7] of 36100 ng·h/mL.
